Compound activity from PubChem BioAssay.
The list is not random: actives were taken first. Their share in the collection is about 3.5%.
pPAFAH FP inh – inhibitors of human plasma PAF acetylhydrolase (pPAFAH) | AID 463082 | 1.5% of 330,000 active | Q13093 | inhibition, % at 3.39 µM | recombinant pPAFAH, FP-rhodamine probe fluorescence polarization;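 active = inhibition above the mean inhibition across the screen plus 3 SD, cut at about 25% in these data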;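 also: inhibitors block binding of the rhodamine activity-based probe so polarization drops; 0% = enzyme with DMSO and 100% = wells lacking pPAFAH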
PREPL inh – human PREPL enzyme inhibition; recombinant PREPL, fluorescence polarization activity-based probe; inhibition, % at 5.96 µM; 0.68% of 320,000 active; in the data active = inhibition above about 43%;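 also: 0% = enzyme with DMSO and 100% = wells lacking enzyme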
Apaf-1 inh – blocks human Apaf-1 apoptosome activity | reconstituted apoptosome caspase-3 activity, DEVD-Rh110 fluorescence | inhibition, % at 20 µM | 0.71% of 330,000 active; active = inhibition of at least 40% at 20 µM;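 also: plate controls were DMSO wells for no effect and DEVD-CHO caspase inhibitor wells for full effect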
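System: Apoptosome proteins | Medium: Hepes pH 7.5 with detergent and BSA | Also added: Cytochrome c trigger plus (Z-DEVD)2-Rh110 caspase-3 substrate | Incubation: 30 min compound preincubation, 50 min activation, room temperature | Detection: Rhodamine 110 fluorescence at Ex 480/Em 540 nm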
PAFAH1B3 FP inh – PAFAH1B3 (human) inhibition | recombinant PAFAH1B3, FP-rhodamine probe, fluorescence polarization | 0.28% of 340,000 active | Q15102 | inhibition, % at 3.39 µM | AID 492972;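 active = inhibition above the screen-wide average of all tested compounds plus 3 SD, cut at about 25% in these data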;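 also: 0% = enzyme with DMSO only and 100% = wells lacking PAFAH1B3 protein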
PAFAH2 FP inh – PAFAH2 (human) inhibition; Q99487; recombinant PAFAH2, FP-rhodamine activity probe, fluorescence polarization; inhibition, % at 3.39 µM; 0.99% of 340,000 active;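 active = inhibition above the mean over all tested compounds plus 3 SD, cut at about 30% in these data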;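 also: inhibitors block probe labeling of enzyme so polarization drops; 0% = enzyme with DMSO and 100% = wells lacking PAFAH2 protein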
PAFAH1B2 FP inh – PAFAH1B2 (human) inhibition. P68402. recombinant PAFAH1B2, FP-rhodamine activity probe, fluorescence polarization. inhibition, % at 3.39 µM. 1.2% of 340,000 active. AID 492953;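 active = inhibition above the mean of all tested compounds plus 3 SD, cut at about 24% in these data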;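 also: 0% = enzyme with DMSO and 100% = wells lacking PAFAH1B2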
The depositor's hits bear a star; . = no result given.

SMILES	pPAFAH FP inh	PREPL inh	Apaf-1 inh	PAFAH1B3 FP inh	PAFAH2 FP inh	PAFAH1B2 FP inh
Cc1cc(F)ccc1NC(=O)c1ccc(NS(=O)(=O)c2cc(C(C)(C)C)ccc2C)cc1	25*	1	6	-34	-23	-10
O=C(N[C@@H](Cc1ccccc1)C(=O)O)c1cccs1	4	0	7	11	2	1
COc1ccccc1OCCn1cc(/C=N/NC(=O)c2ccncc2)c2ccccc21	7	11	16	9	11	2
CCn1c(SCC(=O)N(C)C)nc2cc(S(=O)(=O)N3CCOCC3)ccc21	1	-3	-5	2	8	78*
O=C(COC(=O)/C=C/c1cccs1)NC(=O)Cc1ccccc1	5	-5	2	10	6	2
O=C(C[C@H]1C/C=C/CC[C@H](Cc2ccc(F)cc2)C(=O)O[C@H](c2ccccc2)CNC1=O)NCCO	13	23	-5	9	9	30*
COc1cc(/C=C2\SC(=O)N(Cc3ccc(Cl)cc3)C2=O)cc([N+](=O)[O-])c1O	.	.	.	19	49*	39*
O=C(CN1C(=O)CCOc2ccccc21)Nc1ccc(Cl)c(S(=O)(=O)N2CCOCC2)c1	1	-2	-5	0	0	4
O=C(NCCc1ccc(Cl)cc1)C(=O)c1c[nH]c2ccccc12	9	-25	5	-7	-14	28*
CC1CCCC(NC(=O)COC(=O)Cc2ccc(Br)cc2)C1C (centres undefined)	25*	2	18	.	.	.
CO/N=C(/CS(=O)Cc1ccc(Cl)cc1)c1ccc(Cl)cc1 (centres undefined)	27*	-15	4	-4	-3	12
COc1ccc(-n2nnnc2SCC(=O)N2CCCC2=O)cc1	-1	7	3	3	0	5
Cc1nc(C)c(-c2ccn(C(=O)NC(C)C)n2)s1	0	5	-2	8	3	-6
COc1ccc(NC(=O)C2CCN(S(=O)(=O)c3cccc4nonc34)CC2)cc1OC	5	-8	0	7	-7	7
NC(=O)N/N=C/c1ccc(N2CCOCC2)s1	1	6	18	-10	-3	1
O=[N+]([O-])c1ccc(-c2ccc(/C=N/O)o2)cc1	2	2	0	.	.	.
O=C(CN1CCN(S(=O)(=O)c2ccc(Br)cc2)CC1)c1ccc(O)c(O)c1	11	2	1	1	14	29*
Cc1ccccc1CN1CCC(Oc2ccc(C(=O)NCc3ccccn3)cc2)CC1	3	-13	-1	2	-2	0
COCCCNC(=O)c1cccc(S(=O)(=O)N2CC3(C)CC2CC(C)(C)C3)c1 (centres undefined)	2	-6	28	4	-5	14
C=CCNC(=S)Nc1cccc2ccccc12	3	0	-32	2	5	3
Cc1cccc(Oc2cc(NC(=O)Cn3cnc([N+](=O)[O-])n3)cc([N+](=O)[O-])c2)c1	29*	21	.	-2	-13	1
c1csc(-c2csc3nc(CN4CCOCC4)nc(NCc4ccc5c(c4)OCO5)c23)c1	16	14	23	9	11	12
CCCCn1cnc2c(SCc3ccccc3Cl)nc(N)nc21	.	.	.	6	4	-1
N#CCC(=O)NN=C1CCCCCCCCCCC1	3	2	-13	5	3	26*
O=C(N/N=C/c1c(O)ccc2ccccc12)Nc1ccccc1	27*	14	-7	.	.	.
CCS(=O)(=O)c1ccc(O)c(NC(=O)c2ccc(S(=O)(=O)N3CCCCCC3)cc2)c1	28*	11	4	11	13	10
CCOC(=O)NC(=S)Nc1ccc(C(C)(C)C)cc1	17	0	-2	4	10	7
C/C(=N\OCc1nc2ccccc2c(=O)n1/N=C/c1cc([N+](=O)[O-])ccc1O)c1ccccc1	62*	32	2	18	25	0
